How the values were obtained:
[1] = target: Mitogen-activated protein kinase kinase kinase 10 (Homo sapiens, UniProt Q02779); assay: Inhibition of recombinant human full length GST-tagged MLK2 expressed in baculovirus expression system by FRET assay
[2] = target: Tyrosine-protein kinase CSK (Homo sapiens) (UniProt P41240); assay: Inhibition of full length recombinant His-tagged human CSK cytoplasmic domain expressed in Escherichia coli at 1 uM by FRET assay relative to control
[3] = target: MAP kinase-activated protein kinase 5 (Homo sapiens) (UniProt Q8IW41); assay: Inhibition of full length recombinant His-tagged human PRAK expressed in baculovirus expression system at 1 uM by FRET assay relative to control
[4] = target: Histamine H1 receptor (Homo sapiens) (UniProt P35367); assay: Binding affinity to recombinant human H1 receptor at 10 uM relative to control
Summary of the method: (§1)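 Broad radioligand-binding and enzyme screening panel covering 42 targets (biogenic amine and neuropeptide receptors, ion channels, neurotransmitter transporters, acetylcholinesterase). Single test concentration of 10 μM. Results expressed as binding relative to control, with a hit defined as >50% of control.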

[5] = target: Mast/stem cell growth factor receptor Kit (Homo sapiens) (UniProt P10721); assay: Inhibition of recombinant GST/His-tagged human KIT cytoplasmic domain (544 to 976 residues) at 1 uM by FRET assay relative to control
Summary of the method: (§2)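 Single-point screen at 1 μM compound in a 220-kinase panel run by Life Technologies (SelectScreen). Z′-LYTE format: phosphorylation of a labeled peptide substrate read by FRET. Values are reported as percent inhibition.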

[6] = target: Histamine H2 receptor (Homo sapiens) (UniProt P25021); assay: Binding affinity to recombinant human H2 receptor at 10 uM relative to control; summary of the method: as §1
[7] = target: Rho-associated protein kinase 1 (Homo sapiens) (UniProt Q13464); assay: Inhibition of recombinant N-terminal GST-tagged human ROCK1 catalytic domain (1 to 535 residues) expressed in baculovirus expression system at 1 uM by FRET assay relative to control
Summary of the method: (§3)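 Single-concentration screen at 1 μM in Life Technologies SelectScreen, across a 220-kinase panel. Z′-LYTE format measures phosphorylation of a labeled peptide by FRET. Results are reported as percent inhibition.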

[8] = target: Receptor-interacting serine/threonine-protein kinase 2 (Homo sapiens) (UniProt O43353); assay: Inhibition of recombinant His-tagged human RIPK2 catalytic domain (1 to 299 residues) expressed in baculovirus expression system at 1 uM by FRET assay relative to control; summary of the method: as §3
Receptor-interacting serine/threonine-protein kinase 2 (Homo sapiens), sequence (O43353 whole entry, the tested form may be a part): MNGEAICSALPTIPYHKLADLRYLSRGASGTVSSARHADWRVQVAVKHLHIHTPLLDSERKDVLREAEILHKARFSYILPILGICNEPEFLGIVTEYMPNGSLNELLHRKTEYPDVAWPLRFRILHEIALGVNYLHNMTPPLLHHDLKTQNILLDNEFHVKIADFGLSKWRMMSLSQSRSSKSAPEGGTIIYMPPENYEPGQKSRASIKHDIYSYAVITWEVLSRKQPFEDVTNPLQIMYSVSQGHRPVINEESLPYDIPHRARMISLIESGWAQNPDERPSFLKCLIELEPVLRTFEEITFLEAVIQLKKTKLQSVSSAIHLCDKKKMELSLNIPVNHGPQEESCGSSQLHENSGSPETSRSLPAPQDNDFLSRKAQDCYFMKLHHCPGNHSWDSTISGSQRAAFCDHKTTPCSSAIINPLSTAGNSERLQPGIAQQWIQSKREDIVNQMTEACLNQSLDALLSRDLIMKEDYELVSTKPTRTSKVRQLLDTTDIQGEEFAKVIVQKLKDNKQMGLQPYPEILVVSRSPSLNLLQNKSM

[9] = target: Mitogen-activated protein kinase kinase kinase 11 (Homo sapiens, UniProt Q16584); assay: Inhibition of recombinant human full length GST-tagged MLK3 expressed in baculovirus expression system by FRET assay
[10] = target: 5-hydroxytryptamine receptor 1B (Homo sapiens) (UniProt P28222); assay: Binding affinity to 5HT1B receptor (unknown origin) receptor at 10 uM relative to control; summary of the method: as §1
[11] = target: cAMP-dependent protein kinase catalytic subunit PRKX (Homo sapiens) (UniProt P51817); assay: Inhibition of full length GST-tagged human PRKX expressed in Escherichia coli at 1 uM by FRET assay relative to control
[12] = target: Calcium/calmodulin-dependent protein kinase type 1D (Homo sapiens) (UniProt Q8IU85); assay: Inhibition of CaMK1delta (unknown origin) at 1 uM by FRET assay relative to control
Calcium/calmodulin-dependent protein kinase type 1D (Homo sapiens), sequence (Q8IU85 whole entry, looked up): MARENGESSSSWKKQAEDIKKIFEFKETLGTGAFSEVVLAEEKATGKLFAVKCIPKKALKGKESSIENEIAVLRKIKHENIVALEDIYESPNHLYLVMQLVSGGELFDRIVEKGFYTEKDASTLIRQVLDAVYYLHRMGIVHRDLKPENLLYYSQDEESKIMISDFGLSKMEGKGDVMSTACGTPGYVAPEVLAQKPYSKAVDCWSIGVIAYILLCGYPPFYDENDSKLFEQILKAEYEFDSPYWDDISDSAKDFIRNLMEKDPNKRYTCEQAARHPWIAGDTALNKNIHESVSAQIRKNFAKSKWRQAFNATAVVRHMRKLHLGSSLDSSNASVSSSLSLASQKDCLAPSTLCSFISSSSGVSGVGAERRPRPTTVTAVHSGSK

[13] = target: Neuronal acetylcholine receptor; alpha4/beta2 (Homo sapiens) (UniProt P17787+P43681); assay: Binding affinity to alpha4beta2 nAChR (unknown origin) receptor at 10 uM relative to control; format: protein-complex assay; summary of the method: as §1
[14] = target: Death-associated protein kinase 1 (Homo sapiens) (UniProt P53355); assay: Inhibition of recombinant N-terminal GST-tagged human DAPK1 (1 to 363 residues) expressed in baculovirus expression system at 1 uM by FRET assay relative to control; summary of the method: as §3
Death-associated protein kinase 1 (Homo sapiens), sequence (P53355 whole entry, looked up, the tested form may be a part): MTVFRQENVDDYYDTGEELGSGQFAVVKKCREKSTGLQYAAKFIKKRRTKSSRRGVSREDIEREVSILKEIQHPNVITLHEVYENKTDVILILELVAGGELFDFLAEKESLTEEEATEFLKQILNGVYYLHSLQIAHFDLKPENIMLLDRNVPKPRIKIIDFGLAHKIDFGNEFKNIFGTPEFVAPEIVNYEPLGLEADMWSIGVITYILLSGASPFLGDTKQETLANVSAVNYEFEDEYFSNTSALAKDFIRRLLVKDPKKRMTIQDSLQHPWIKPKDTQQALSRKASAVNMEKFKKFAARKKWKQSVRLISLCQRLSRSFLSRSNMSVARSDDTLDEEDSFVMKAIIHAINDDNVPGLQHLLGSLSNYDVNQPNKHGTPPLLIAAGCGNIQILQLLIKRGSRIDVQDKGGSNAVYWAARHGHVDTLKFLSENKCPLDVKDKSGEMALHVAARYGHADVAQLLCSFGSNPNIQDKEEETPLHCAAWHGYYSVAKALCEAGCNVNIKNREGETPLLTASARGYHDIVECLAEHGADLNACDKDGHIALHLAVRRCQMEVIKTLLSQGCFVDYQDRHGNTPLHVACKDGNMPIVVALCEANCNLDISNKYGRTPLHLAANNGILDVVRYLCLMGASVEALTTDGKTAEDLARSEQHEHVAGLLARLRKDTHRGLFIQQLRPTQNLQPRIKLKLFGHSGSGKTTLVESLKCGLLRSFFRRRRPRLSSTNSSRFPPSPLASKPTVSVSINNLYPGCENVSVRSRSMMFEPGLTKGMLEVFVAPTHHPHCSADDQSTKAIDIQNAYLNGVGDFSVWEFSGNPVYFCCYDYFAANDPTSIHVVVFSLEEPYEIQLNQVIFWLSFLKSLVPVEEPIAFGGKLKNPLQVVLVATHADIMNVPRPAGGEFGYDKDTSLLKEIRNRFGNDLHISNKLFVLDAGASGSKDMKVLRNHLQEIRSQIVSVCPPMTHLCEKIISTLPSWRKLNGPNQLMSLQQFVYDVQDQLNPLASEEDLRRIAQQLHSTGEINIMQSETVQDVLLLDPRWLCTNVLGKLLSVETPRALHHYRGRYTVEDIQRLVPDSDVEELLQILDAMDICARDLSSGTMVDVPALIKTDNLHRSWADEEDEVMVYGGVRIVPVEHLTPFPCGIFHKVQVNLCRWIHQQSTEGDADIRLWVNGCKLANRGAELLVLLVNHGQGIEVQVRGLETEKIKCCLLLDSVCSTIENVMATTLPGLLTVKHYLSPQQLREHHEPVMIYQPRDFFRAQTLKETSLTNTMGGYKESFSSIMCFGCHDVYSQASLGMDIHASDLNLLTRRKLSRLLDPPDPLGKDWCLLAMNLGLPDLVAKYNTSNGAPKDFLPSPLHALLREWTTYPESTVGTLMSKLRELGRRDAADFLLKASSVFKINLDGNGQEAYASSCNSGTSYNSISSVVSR

[15] = target: Ephrin type-A receptor 3 (Homo sapiens) (UniProt P29320); assay: Inhibition of recombinant His-tagged human EphA3 cytoplasmic domain expressed in baculovirus expression system at 1 uM by FRET assay relative to control; summary of the method: as §2
[16] = target: Megakaryocyte-associated tyrosine-protein kinase (Homo sapiens) (UniProt P42679); assay: Inhibition of recombinant full length His-tagged human Hyl cytoplasmic domain expressed in Escherichia coli at 1 uM by FRET relative to control
[17] = target: CDK8/Cyclin C (Homo sapiens) (UniProt P49336+P24863); assay: Inhibition of recombinant full length His-tagged human CDK8/CyclinC expressed in baculovirus expression system at 1 uM by FRET assay relative to control
[18] = target: Ephrin type-B receptor 1 (Homo sapiens) (UniProt P54762); assay: Inhibition of recombinant GST-tagged human EphB1 cytoplasmic domain expressed in baculovirus expression system at 1 uM by FRET assay relative to control; summary of the method: as §2
[19] = target: Serine/threonine-protein kinase PLK1 (Homo sapiens) (UniProt P53350); assay: Inhibition of full length recombinant His-tagged human PLK1 expressed in baculovirus expression system at 1 uM by FRET assay relative to control
Homo sapiens = species on record: Homo sapiens; assay: Binding affinity to L-type calcium channel dihydropyridine binding site (unknown origin) receptor at 10 uM relative to control; summary of the method: as §1
[20] = target: SRSF protein kinase 3 (Homo sapiens) (UniProt Q9UPE1); assay: Inhibition of recombinant full length N-terminal GST-tagged human MSSK1 expressed in baculovirus at 1 uM by FRET assay relative to control
[21] = target: Mitogen-activated protein kinase 12 (Homo sapiens) (UniProt P53778); assay: Inhibition of recombinant full length His-tagged human p38gamma expressed in baculovirus expression system at 1 uM by FRET assay relative to control
[22] = target: Serine/threonine-protein kinase 17A (Homo sapiens) (UniProt Q9UEE5); assay: Inhibition of full length recombinant GST-tagged human DRAK1 expressed in baculovirus expression system at 1 uM by FRET assay relative to control
[23] = target: 5'-AMP-activated protein kinase catalytic subunit alpha-1 (Homo sapiens) (UniProt Q13131); assay: Inhibition of PRKAA1 (unknown origin) at 1 uM by FRET assay relative to control
5'-AMP-activated protein kinase catalytic subunit alpha-1 (Homo sapiens), sequence (Q13131 whole entry, looked up): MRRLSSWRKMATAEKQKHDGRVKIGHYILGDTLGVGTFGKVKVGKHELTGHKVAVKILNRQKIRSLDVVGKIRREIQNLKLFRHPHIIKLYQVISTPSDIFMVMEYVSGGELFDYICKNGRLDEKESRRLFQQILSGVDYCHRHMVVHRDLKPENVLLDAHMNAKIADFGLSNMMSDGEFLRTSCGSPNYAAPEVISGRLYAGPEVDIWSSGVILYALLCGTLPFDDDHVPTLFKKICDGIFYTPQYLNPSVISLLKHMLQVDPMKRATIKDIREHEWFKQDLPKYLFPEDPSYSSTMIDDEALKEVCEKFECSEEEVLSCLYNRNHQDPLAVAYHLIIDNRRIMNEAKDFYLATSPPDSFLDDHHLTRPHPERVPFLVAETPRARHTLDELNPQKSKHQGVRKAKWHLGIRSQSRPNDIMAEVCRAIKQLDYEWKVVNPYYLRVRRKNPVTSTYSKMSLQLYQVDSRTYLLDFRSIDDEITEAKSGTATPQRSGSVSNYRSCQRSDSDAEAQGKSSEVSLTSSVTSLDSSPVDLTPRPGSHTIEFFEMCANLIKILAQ

[24] = target: Serine/threonine-protein kinase 24 (Homo sapiens) (UniProt Q9Y6E0); assay: Inhibition of recombinant full length GST-tagged human MST3 expressed in baculovirus at 1 uM by FRET assay relative to control; summary of the method: as §3
Serine/threonine-protein kinase 24 (Homo sapiens), sequence (Q9Y6E0 whole entry, looked up): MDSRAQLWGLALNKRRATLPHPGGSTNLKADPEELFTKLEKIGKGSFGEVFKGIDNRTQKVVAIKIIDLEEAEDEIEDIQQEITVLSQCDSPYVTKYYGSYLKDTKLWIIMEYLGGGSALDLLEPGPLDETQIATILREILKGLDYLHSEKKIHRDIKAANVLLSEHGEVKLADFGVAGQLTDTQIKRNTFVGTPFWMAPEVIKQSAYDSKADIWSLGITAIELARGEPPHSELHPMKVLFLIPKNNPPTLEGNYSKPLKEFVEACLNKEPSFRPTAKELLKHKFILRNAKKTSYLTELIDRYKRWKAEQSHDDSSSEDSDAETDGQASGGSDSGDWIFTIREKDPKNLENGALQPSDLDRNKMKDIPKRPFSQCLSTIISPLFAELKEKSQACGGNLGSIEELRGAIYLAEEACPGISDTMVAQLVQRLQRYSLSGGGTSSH

[25] = target: Sodium-dependent dopamine transporter (Homo sapiens) (UniProt Q01959); assay: Binding affinity to recombinant human dopamine transporter at 10 uM relative to control; summary of the method: as §1
Sodium-dependent dopamine transporter (Homo sapiens), sequence (Q01959 whole entry): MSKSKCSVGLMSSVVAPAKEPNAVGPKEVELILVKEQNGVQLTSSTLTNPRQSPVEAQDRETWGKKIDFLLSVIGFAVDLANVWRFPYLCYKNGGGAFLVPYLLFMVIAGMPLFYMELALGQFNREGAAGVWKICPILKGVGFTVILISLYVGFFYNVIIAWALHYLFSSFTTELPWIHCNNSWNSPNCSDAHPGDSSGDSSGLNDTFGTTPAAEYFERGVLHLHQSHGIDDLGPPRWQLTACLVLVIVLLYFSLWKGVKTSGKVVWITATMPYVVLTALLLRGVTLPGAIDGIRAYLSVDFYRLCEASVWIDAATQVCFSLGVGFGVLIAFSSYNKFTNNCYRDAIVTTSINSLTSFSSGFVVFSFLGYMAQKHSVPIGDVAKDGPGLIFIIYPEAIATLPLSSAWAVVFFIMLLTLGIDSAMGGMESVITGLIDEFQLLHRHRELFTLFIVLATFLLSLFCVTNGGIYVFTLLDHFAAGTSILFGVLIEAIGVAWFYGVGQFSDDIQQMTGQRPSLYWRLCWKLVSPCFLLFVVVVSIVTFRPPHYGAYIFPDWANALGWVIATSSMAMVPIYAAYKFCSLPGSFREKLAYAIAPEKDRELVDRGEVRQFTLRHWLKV

[26] = target: 5-hydroxytryptamine receptor 1A (Homo sapiens) (UniProt P08908); assay: Binding affinity to 5HT1A receptor (unknown origin) receptor at 10 uM relative to control; summary of the method: as §1
[27] = target: Tyrosine-protein kinase Lyn (Homo sapiens) (UniProt P07948); assay: Inhibition of recombinant full length His-tagged human LYN expressed in baculovirus expression system at 1 uM by FRET assay relative to control
[28] = target: Serine/threonine-protein kinase Sgk2 (Homo sapiens) (UniProt Q9HBY8); assay: Inhibition of recombinant full length GST-tagged human SGK2 catalytic domain (54 to 427 residues) expressed in baculovirus expression system at 1 uM by FRET assay relative to control; summary of the method: as §3

Mitogen-activated protein kinase kinase kinase 10, sequence (Q02779 whole entry, the tested form may be a part): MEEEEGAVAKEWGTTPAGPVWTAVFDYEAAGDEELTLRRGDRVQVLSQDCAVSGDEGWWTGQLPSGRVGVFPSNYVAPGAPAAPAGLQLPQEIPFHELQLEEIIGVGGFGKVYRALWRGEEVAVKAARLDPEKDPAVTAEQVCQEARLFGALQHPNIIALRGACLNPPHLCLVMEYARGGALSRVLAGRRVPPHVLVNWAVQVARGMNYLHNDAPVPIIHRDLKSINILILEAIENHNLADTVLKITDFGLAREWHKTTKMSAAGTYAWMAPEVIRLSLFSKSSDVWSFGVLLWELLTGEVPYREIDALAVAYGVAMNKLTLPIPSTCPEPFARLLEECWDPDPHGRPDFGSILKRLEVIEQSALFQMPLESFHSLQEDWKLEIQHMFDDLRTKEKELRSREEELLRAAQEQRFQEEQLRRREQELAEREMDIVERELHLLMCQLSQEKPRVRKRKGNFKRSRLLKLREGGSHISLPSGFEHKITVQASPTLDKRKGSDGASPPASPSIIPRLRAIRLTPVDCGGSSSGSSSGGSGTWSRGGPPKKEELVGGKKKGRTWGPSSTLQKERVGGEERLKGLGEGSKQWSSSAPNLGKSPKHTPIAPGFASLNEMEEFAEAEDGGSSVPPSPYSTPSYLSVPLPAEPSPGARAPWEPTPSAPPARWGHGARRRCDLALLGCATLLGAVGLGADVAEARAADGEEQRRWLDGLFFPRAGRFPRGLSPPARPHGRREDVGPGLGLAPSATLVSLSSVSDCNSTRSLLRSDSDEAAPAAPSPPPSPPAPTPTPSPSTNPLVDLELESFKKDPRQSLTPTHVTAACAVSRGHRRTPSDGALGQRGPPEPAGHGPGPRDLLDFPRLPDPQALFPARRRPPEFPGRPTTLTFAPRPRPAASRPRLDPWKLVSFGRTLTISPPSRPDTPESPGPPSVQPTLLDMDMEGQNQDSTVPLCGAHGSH

Compound | IC50 [1] [µM] | inhibition [2] [%] | inhibition [3] [%] | Activity [4] [%] | inhibition [5] [%] | Activity [6] [%] | inhibition [7] [%] | inhibition [8] [%] | IC50 [9] [µM] | Activity [10] [%] | inhibition [11] [%] | inhibition [12] [%] | Activity [13] [%] | inhibition [14] [%] | inhibition [15] [%] | inhibition [16] [%] | inhibition [17] [%] | inhibition [18] [%] | inhibition [19] [%] | Activity (Homo sapiens) [%] | further results
Nc1ncc(-c2cc([C@H]3[C@@H]4CN(C5COC5)C[C@@H]43)n(CC3CC3)n2)cc1C(F)(F)F | 5.15 | 14.8 | -0.8 | > 50 | 6.5 | > 50 | -7.4 | 41.4 | > 10 | > 50 | -7.2 | 11.1 | > 50 | 14 | 22.9 | 0.1 | 2.4 | 5.9 | -0.4 | > 50 | inhibition [20]: -2.4%; inhibition [21]: 7.8%; inhibition [22]: 7.5%; inhibition [23]: 3.3%; inhibition [24]: -7.7%; Activity [25]: > 50%; Activity [26]: > 50%; inhibition [27]: 17.9%; inhibition [28]: 0.3%
CC(C)n1nc(-c2cnc(N)c(OC(F)(F)F)c2)cc1[C@H]1[C@@H]2CN(C3COC3)C[C@@H]21 | 7.88 | 6.8 | 8.1 | > 50 | 23.9 | > 50 | 8.8 | 34.2 | > 10 | > 50 | -2.9 | 2.8 | > 50 | -5.1 | 10.2 | 7.5 | 9.9 | 10.1 | 5 | > 50 | inhibition [20]: 6.5%; inhibition [21]: 7.8%; inhibition [22]: 5.2%; inhibition [23]: 5%; inhibition [24]: -9.5%; Activity [25]: > 50%; Activity [26]: > 50%; inhibition [27]: 15.6%; inhibition [28]: 2.7%
